Our source for the growth, % of control and inhibition values is ChEMBL document CHEMBL2062496, “Identification of a sirtuin 3 inhibitor that displays selectivity over sirtuin 1 and 2” (Eur J Med Chem, 2012).

The source made the active and inactive calls. The calls are words filed in the database; no cut-off is given here.

The subject of assay [1] is SR. Briefly: Growth inhibition of human SR cells assessed as cell growth at 10 uM after 48 hrs by MTT assay; values are per cent of control.
In assay [2] the target is T1, NAD-dependent protein deacetylase sirtuin-2 (Homo sapiens) (UniProt Q8IXJ6).
T1 sequence (whole entry): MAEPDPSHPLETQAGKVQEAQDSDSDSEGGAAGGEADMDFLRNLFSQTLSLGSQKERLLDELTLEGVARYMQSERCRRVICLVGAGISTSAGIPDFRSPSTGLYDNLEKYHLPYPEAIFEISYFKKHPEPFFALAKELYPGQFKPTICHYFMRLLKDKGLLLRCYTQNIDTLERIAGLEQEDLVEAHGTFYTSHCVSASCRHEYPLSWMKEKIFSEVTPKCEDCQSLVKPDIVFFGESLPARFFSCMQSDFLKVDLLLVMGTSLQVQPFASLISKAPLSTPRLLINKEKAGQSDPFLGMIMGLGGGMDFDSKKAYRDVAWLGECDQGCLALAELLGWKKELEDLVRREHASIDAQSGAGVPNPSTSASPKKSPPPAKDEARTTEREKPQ
Briefly: Inhibition of human SIRT2 assessed as enzyme activity using Fluor-de-Lys as substrate at 100 uM by fluorometry. The method in brief:
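Commercial Fluor-de-Lys kit, substrate human p53 379–382 peptide (Arg-His-Lys-Lys(Ac)). Human Sirt1 or Sirt2 was incubated with substrate, NAD+ and compound at 1 mM, also tested at 100 µM. Fluorescence scales with Lys382 deacetylation. Activity is expressed relative to control, mean ± S.E.M. of 3–4 replicates.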

Assay [3] relates to OVCAR-4. Briefly: Growth of human OVCAR4 cells assessed as cell growth at 10 uM after 48 hrs by MTT assay. The conditions noted are these: OVCAR-4, 48 h. A general note: Tetrazolium dyes change colour on reduction, which living cells bring about.
Assay [4] relates to EKVX. Put plainly: Growth inhibition of human EKVX cells assessed as cell growth at 10 uM after 48 hrs by MTT assay; values are per cent of control.

As for `c1cncc(-c2cnn[nH]2)c1`, the growth, % of control at 10 µM was 97.3% in assay [1], 47.4% in assay [3] and 76.4% in assay [4]. In addition, the inhibition result in assay [2] is “inactive”.
